One data set has as its target T1, Dihydrofolate reductase (Homo sapiens, UniProt P00374).
T1 sequence (P00374 whole entry): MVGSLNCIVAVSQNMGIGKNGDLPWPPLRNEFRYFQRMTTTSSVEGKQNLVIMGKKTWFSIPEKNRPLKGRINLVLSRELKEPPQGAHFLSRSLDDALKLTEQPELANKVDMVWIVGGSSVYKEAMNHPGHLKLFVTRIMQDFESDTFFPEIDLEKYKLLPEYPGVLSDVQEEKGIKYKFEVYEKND
As to the kind of experiment: Inhibition of recombinant human DHFR assessed as reduction in conversion of DHF to THF measured every 30 secs for 6 mins by UV-Vis spectrophotometric method.

Data set [1] relates to HCT-116. Briefly: Antiproliferative activity against human HCT116 cells after 72 hrs by MTT assay. It is filed as functional. The settings on record: HCT-116, 72 h; for CC50: read-out: LC50 (the source's name). In a few lines:
(§1)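 Cells kept in RPMI 1640 with 10% FBS, penicillin and streptomycin at 37°C and 5% CO2. Seeded at 1.0 x 10^4/well and left to adhere overnight. Serial dilutions made in medium from DMSO stocks. MTT at 400 µg/ml final for 4 h, read at T0 and after 72 h. Formazan dissolved in DMSO:glycine pH 10.5, A550. GI50 and LC50 interpolated from absorbance versus log concentration.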
In general terms: Formazan colour is commonly taken as a measure of viable cells.

The subject of another data set is MCF7. Briefly: Antiproliferative activity against human MCF7 cells after 72 hrs by MTT assay. It is filed as functional. The settings on record: MCF7, 72 h. Summed up:
as §1

For data set [2], the target named is T2, Dihydrofolate reductase (Homo sapiens) (UniProt P00374).
T2 sequence (whole entry): T1 sequence (P00374 whole entry)
As to the kind of experiment: Inhibition of DHFR in human HCT116 cell lysate assessed as reduction in conversion of DHF to THF after 16 hrs. Summed up:
(§2)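 HCT116 cells treated 16 h at 0.001 to 1 µM or 40 to 70 µM, then lysed. 400 µg lysate protein in PBS with 50 µM DHF and 200 µM NADPH, with matching controls containing 1 µM methotrexate. A340 decrease followed over 15 min at room temperature. MTX-sensitive rate given as % of DMSO-treated cells. Mean of three independent experiments.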

In data set [3] the target is T3, Thioredoxin reductase 1, cytoplasmic (Homo sapiens) (UniProt Q16881).
T3 sequence (whole entry): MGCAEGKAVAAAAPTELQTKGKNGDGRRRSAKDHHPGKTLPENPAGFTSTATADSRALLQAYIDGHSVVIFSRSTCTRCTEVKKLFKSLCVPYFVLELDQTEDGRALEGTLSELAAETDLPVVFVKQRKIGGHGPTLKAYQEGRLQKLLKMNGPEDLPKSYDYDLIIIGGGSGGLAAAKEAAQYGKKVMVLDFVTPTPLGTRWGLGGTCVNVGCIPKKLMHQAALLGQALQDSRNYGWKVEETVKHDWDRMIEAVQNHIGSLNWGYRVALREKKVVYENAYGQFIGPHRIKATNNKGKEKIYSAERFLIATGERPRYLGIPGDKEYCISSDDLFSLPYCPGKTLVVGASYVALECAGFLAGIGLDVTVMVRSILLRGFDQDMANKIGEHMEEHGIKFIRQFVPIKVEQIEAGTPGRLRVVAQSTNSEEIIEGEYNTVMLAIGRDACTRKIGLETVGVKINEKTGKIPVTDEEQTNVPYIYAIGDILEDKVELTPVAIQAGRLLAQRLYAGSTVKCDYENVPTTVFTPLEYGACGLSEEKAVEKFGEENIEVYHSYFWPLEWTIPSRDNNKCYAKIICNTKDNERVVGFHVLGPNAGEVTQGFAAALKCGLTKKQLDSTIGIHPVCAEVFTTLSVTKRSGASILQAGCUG
Briefly: Inhibition of thioredoxin reductase in human HCT116 cell lysate using thioredoxin as substrate at 40 to 70 uM after 16 hrs by end point insulin assay method. Summed up:
(§3)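 HCT116 cells treated 16 h at 0.001 to 1 µM or 40 to 70 µM, then lysed. Stopped with 1 mM DTNB and 240 µM NADPH in 6 M guanidine HCl and Tris pH 8.0, read at A412. Given as % of DMSO-treated cells. Mean of three experiments.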

Data set [4] addresses T3, Thioredoxin reductase 1, cytoplasmic (Homo sapiens). Briefly: Inhibition of thioredoxin reductase in human HCT116 cell lysate using thioredoxin as substrate at 0.001 to 1 uM after 16 hrs by end point insulin assay method.
Data set [5] deals with T4, Thioredoxin reductase 1, cytoplasmic (Rattus norvegicus, UniProt O89049).
T4 sequence (O89049 whole entry): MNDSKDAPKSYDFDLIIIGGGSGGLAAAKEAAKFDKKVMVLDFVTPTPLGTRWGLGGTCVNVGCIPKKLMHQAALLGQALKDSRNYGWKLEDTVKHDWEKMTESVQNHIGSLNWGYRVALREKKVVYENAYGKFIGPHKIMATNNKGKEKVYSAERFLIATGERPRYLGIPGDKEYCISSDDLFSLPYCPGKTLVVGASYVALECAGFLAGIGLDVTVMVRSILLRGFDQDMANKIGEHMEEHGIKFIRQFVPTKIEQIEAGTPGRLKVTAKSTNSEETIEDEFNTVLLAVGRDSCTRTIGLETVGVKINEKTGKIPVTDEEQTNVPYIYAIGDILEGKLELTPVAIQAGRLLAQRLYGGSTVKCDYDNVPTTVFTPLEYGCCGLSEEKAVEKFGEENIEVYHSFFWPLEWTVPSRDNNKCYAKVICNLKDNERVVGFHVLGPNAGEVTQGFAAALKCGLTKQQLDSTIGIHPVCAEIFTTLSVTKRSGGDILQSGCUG
Briefly: Inhibition of […] thioredoxin reductase after 30 mins by DTNB reduction assay. The conditions noted are these: read-out: IC50. In a few lines:
(§4)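 Rat liver TrxR at 2.1 units/ml preincubated with a range of test concentrations and 200 µM NADPH in 50 mM Tris-HCl, 1 mM EDTA, pH 7.5, at room temperature for 30 or 60 min. Equal volume of buffer with 5 mM DTNB and 200 µM NADPH then added. A412 followed over 2 min. Activity as % of vehicle Vmax; IC50 from log concentration plot.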

Data set [6] addresses T4, Thioredoxin reductase 1, cytoplasmic. Briefly: Inhibition of […] thioredoxin reductase after 60 mins by DTNB reduction assay. The conditions noted are these: read-out: IC50. In a few lines: as §4
In data set [7] the target is T2, Dihydrofolate reductase (Homo sapiens). Briefly: Inhibition of DHFR in human HCT116 cell lysate assessed as reduction in conversion of DHF to THF at 40 to 70 uM after 16 hrs. In a few lines:
as §2

The subject of data set [8] is HCT-116. As to the kind of experiment: Upregulation of DHFR protein levels in human HCT116 cell lysate at 40 to 70 uM after 16 hrs by Western blot analysis. It is filed as functional, cell-based. Summed up:
(§5)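 HCT116 plated at 1.5 x 10^6 per 100 mm plate, grown 48 h, then treated 16 h at 40 to 70 µM. Adherent and floating cells pooled and lysed in Triton X-100 buffer with protease inhibitors. Lysates cleared and protein measured by Bradford. Equal protein run on SDS-PAGE and blotted. DHFR or TrxR detected by ECL, β-actin antibody also used. Three independent experiments.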
On the technique in general: A western blot detects proteins with antibodies after separation by electrophoresis.

Data set [9] addresses T3, Thioredoxin reductase 1, cytoplasmic (Homo sapiens). Briefly: Inhibition of thioredoxin reductase in human HCT116 cell lysate using thioredoxin as substrate after 16 hrs by end point insulin assay method. Summed up:
as §3

Data set [10] relates to HCT-116. Briefly: Effect on thioredoxin reductase protein levels in human HCT116 cell lysate at 40 to 70 uM after 16 hrs by Western blot analysis. It is filed as cell-based. The conditions noted are these: hct-116, 16 h. In a few lines:
as §5

Data set [11] has as its target T2, Dihydrofolate reductase (Homo sapiens). The conditions noted are these: 0.0001 to 1 uM.

SMILES strings stand for the structures. Activity calls are given as the source filed them. No cut-off for these calls is given here.

For the compound `CC1(C)N=C(N)N=C(N)N1OCCCOc1ccccc1`, the IC50 on Dihydrofolate reductase is 0.0053 µM. In the data set on HCT-116 [1], the GI50 was 0.036 µM and the CC50 was > 100 µM. In addition, in the data set on MCF7, halving of growth (GI50) required 0.107 µM and the LC50 (concentration killing 50% of cells present at T0) was > 100 µM. Moreover, in data set [2], the inhibition entry was “Dose-dependent effect”. Also, the inhibition entry in data set [3] was “inactive”. Moreover, the inhibition result in data set [4] was “inactive”.
For `Cl.NC1=NC2(CCCC2)N(OCCCCOc2cccc(C(=O)/C=C/c3ccccc3)c2)C(N)=N1`, the IC50 at Dihydrofolate reductase is 0.0026 µM; in [5], 9.2 µM; in [6], 5.9 µM. Also, the GI50 amounted to 0.116 µM in the data set on HCT-116 [1] and 0.127 µM with MCF7. The CC50 with HCT-116 [1] was 13.5 µM. The compound also gave an LC50 (concentration killing 50% of cells present at T0) in the data set on MCF7 of 9.7 µM. In addition, the inhibition result in data set [2] and in data set [9] was “Dose-dependent effect” each time. Moreover, the inhibition entry in [7] was “Active”. Besides, in the data set with HCT-116 [8], the outcome was Active. The Activity entry in the data set on HCT-116 [10] is reported as “Non-Toxic”. For the same compound, in data set [4], the inhibition result was “inactive”.
On to `O=C(/C=C/c1ccccc1)c1ccccc1` [CHALCONE], for which the IC50 was determined as 46.4 µM in data set [5] and 26.7 µM in data set [6]. Moreover, the inhibition entry in [3] was “Active”. For the same compound, the inhibition entry in [11] and in data set [4] was “inactive” throughout.
Consider `NC1=NC2(CCCC2)N(OCCCOc2ccccc2)C(N)=N1`, for which the IC50 at Dihydrofolate reductase was 0.0199 µM. In addition, in the data set with HCT-116 [1], the GI50 is 0.021 µM and the CC50 was > 100 µM. In the data set with MCF7, this compound yielded a GI50 of 0.077 µM and an LC50 (concentration killing 50% of cells present at T0) of 90.8 µM. For the same compound, the inhibition result in [2] is “Dose-dependent effect”. In addition, the inhibition entry in data set [3] is “inactive”. Moreover, in data set [4], the inhibition entry is “inactive”.
For the compound `Cl.NC1=NC2(CCCC2)N(OCCCOc2cccc(C(=O)/C=C/c3ccccc3)c2)C(N)=N1`, the values for the IC50 (on Dihydrofolate reductase; in [5]; in [6]) were 0.0061 µM, 7.5 µM and 4.6 µM, respectively. The GI50 came to 0.026 µM with HCT-116 [1] and 0.08 µM with MCF7. Besides, the CC50 in the data set on HCT-116 [1] is 14.1 µM. In the data set on MCF7, the LC50 (concentration killing 50% of cells present at T0) was found to be 11.2 µM. For the same compound, the inhibition result in data set [2] and in data set [9] was “Dose-dependent effect” in each case. Moreover, the inhibition entry in [7] is “Active”. In the data set with HCT-116 [8], the outcome was Active. Moreover, the Activity result in the data set with HCT-116 [10] is listed as “Non-Toxic”. Further, the inhibition result in data set [4] was “inactive”.

By IC50 is commonly meant the concentration needed to halve the response being measured. As a reminder, the GI50 is the concentration at which growth is held to half of that of the control.

These data come from ChEMBL document CHEMBL4007411, “Design, Synthesis, and Biological Evaluation of Coupled Bioactive Scaffolds as Potential Anticancer Agents for Dual Targeting of Dihydrofolate Reductase and Thioredoxin Reductase” (J Med Chem, 2017).
